Measurements taken from ChEMBL document CHEMBL5104108, “Concise synthesis and biological activity evaluation of novel pyrazinyl-aryl urea derivatives against several cancer cell lines, which can especially induce T24 apoptotic and necroptotic cell death” (RSC Med Chem, 2022).
The source made the active and inactive calls. The rule behind the calls is not given here.

Columns and labels:
[1] = Antiproliferative activity against human HCV-29 cells measured after 48 hrs by MTT assay; type: functional, cell-based; conditions: HCV-29, 48 h
How it was run: (§1)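 Cells seeded 5 × 10^3 per well, grown overnight at 37 °C, then exposed to compound at final 1–40 μM (1, 2.5, 5, 7.5, 10, 12.5, 15, 20, 30, 40 μM) for the stated period. MTT added, 4 h at 37 °C, formazan dissolved in DMSO, absorbance read. IC50 = concentration killing 50% of cells relative to untreated control; mean ± S.D. of four independent experiments.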

[2] = Selectivity index, ratio IC50 for antiproliferative activity against human HCV-29 cells over IC50 for antiproliferative activity against human T24 cells; type: toxicity, cell-based; conditions: HCV-29 cells versus T24 cells
How it was run: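 MTT assay, 48 h exposure at final 1–40 μM in T24 and normal bladder epithelial HCV29 cells (5 × 10^3/well, seeded overnight, 37 °C). MTT added for 4 h and formazan dissolved in DMSO. IC50 taken relative to untreated control, four parallel samples. SI = IC50(HCV29)/IC50(T24).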

[3] = tested on: HepG2; experiment: Antiproliferative activity against human HepG2 cells measured after 48 hrs by MTT assay; type: functional, cell-based; conditions: HepG2, 48 h; how it was run: as §1
[4] = tested on: MGC-803; experiment: Antiproliferative activity against human MGC-803 cells measured after 48 hrs by MTT assay; type: functional, cell-based; conditions: MGC-803, 48 h; how it was run: as §1
[5] = tested on: T-24; experiment: Antiproliferative activity against human T24 cells measured after 48 hrs by MTT assay; type: functional, cell-based; conditions: T-24, 48 h; how it was run: as §1
[6] = Tmax in Sprague-Dawley rat at 12 mg/kg, IG measured HPLC analysis; type: ADME, organism-based; conditions: in vivo, po
How it was run: (§2)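 Fasted (12 h) male-unspecified Sprague-Dawley rats (250 ± 20 g), n = 6 per group. Single intragastric dose of suspension (2 mg mL−1 in Tween 80/0.9% NaCl 1.5:5 v/v). Orbital blood drawn at 0.5–48 h and plasma assayed by reversed-phase C18 HPLC-UV. One-compartment fit, weight 1.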

[7] = tested on: T-24; experiment: Down-regulation of RIPK1 expression in human T24 cells at 7.5 to 10 uM measured after 16 hrs by Western blot analysis; type: functional, cell-based; conditions: dose 7.5-10 µM
How it was run: (§3)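 T24 cells co-incubated 16 h with or without Nec-1 (60 μM). Lysates quantified by BCA, 40 μg protein resolved by SDS-PAGE, transferred to PVDF, probed with primary and peroxidase-conjugated secondary antibodies, detected by ECL. Band gray values normalized to β-actin loading control.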

[8] = MRT (0 to 48 hrs) in Sprague-Dawley rat at 12 mg/kg, IG measured HPLC analysis; type: ADME, organism-based; conditions: in vivo, po; how it was run: as §2
[9] = Half-life in Sprague-Dawley rat at 12 mg/kg, IG measured HPLC analysis; type: ADME, organism-based; conditions: in vivo, po
[10] = tested on: T-24; experiment: Down-regulation of RIPK3 expression in human T24 cells at 7.5 to 10 uM measured after 16 hrs by Western blot analysis; type: functional, cell-based; conditions: dose 7.5-10 µM; how it was run: as §3
[11] = tested on: T-24; experiment: Down-regulation of RIPK2 expression in human T24 cells at 7.5 to 10 uM measured after 16 hrs by Western blot analysis; type: functional, cell-based; conditions: dose 7.5-10 µM; how it was run: as §3
[12] = Clearance in Sprague-Dawley rat at 12 mg/kg, IG measured HPLC analysis; type: ADME, organism-based; conditions: in vivo, po
[13] = AUC (0 to 48 hrs) in Sprague-Dawley rat at 12 mg/kg, IG measured HPLC analysis; type: ADME, organism-based; set-up: time < 48 hr, dose 12 mg/kg, route ig; conditions: in vivo, po
[14] = tested on: T-24; experiment: Down-regulation of p-RIPK3 expression in human T24 cells at 7.5 to 10 uM measured after 16 hrs by Western blot analysis; type: functional, cell-based; conditions: dose 7.5-10 µM; how it was run: as §3
[15] = tested on: T-24; experiment: Down-regulation of p-RIPK1 expression in human T24 cells at 7.5 to 10 uM measured after 16 hrs by Western blot analysis; type: functional, cell-based; conditions: dose 7.5-10 µM; how it was run: as §3
[16] = Cmax in Sprague-Dawley rat at 12 mg/kg, IG measured HPLC analysis; type: ADME, organism-based; set-up: dose 12 mg/kg, route ig; conditions: in vivo, po
[17] = Absorption rate constant in Sprague-Dawley rat at 12 mg/kg, IG measured HPLC analysis; type: ADME, organism-based; conditions: in vivo, po
[18] = AUMC in Sprague-Dawley rat at 12 mg/kg, IG measured HPLC analysis; type: ADME, organism-based; conditions: in vivo, po
[19] = tested on: T-24; experiment: Down-regulation of p-MLKL expression in human T24 cells at 7.5 to 10 uM measured after 16 hrs by Western blot analysis; type: functional, cell-based; conditions: dose 7.5-10 µM; how it was run: as §3
[20] = tested on: T-24; experiment: Down-regulation of MLKL expression in human T24 cells at 7.5 to 10 uM measured after 16 hrs by Western blot analysis; type: functional, cell-based; conditions: dose 7.5-10 µM; how it was run: as §3

| SMILES | IC50 [1] [µM] | SI [2] | IC50 [3] [µM] | IC50 [4] [µM] | IC50 [5] [µM] | other results |
| --- | --- | --- | --- | --- | --- | --- |
| O=C(Nc1ccc(Cl)cc1)Nc1cccc(CNc2nccnc2Cl)c1 | 19.4 | 3.54 | 8.35 | 4.98 | 5.47 |  |
| CNC(=O)c1cc(Oc2ccc(NC(=O)Nc3ccc(Cl)c(C(F)(F)F)c3)c(F)c2)ccn1 [REGORAFENIB] | 12.9 | 2.16 | 10.4 | 9.46 | 5.98 | Tmax [6]: 8.07 h; Activity [7]: Active; MRT last [8]: 7.29 h; half-life [9]: 5.06 h; Activity [10]: Active; Activity [11]: Active; CL/F [12]: 0.986 mL/min; AUC(0-t) at 48 h [13]: 50700 ng·h/mL; Activity [14]: Active; Activity [15]: Active; Cmax [16]: 3100 ng/mL; Ka [17]: 0.138 h⁻¹; AUMC [18]: 737185 hr2.ng/ml; Activity [19]: Active; Activity [20]: Active |
| CS(=O)(=O)c1ccc(NC(=O)Nc2cccc(CNc3nccnc3Cl)c2)cc1 | > 40 |  | 15.1 | 12.3 | 29.3 |  |
| Cc1ccc(NC(=O)Nc2cccc(CNc3nccnc3Cl)c2)cc1C | 12.8 | 1.43 | 10.7 | 9.87 | 8.93 |  |
| O=C(Nc1ccccc1)Nc1cccc(CNc2nccnc2Cl)c1 | 36.2 | 1.83 | 15.6 | 16.3 | 19.8 |  |
| O=C(Nc1cccc(CNc2nccnc2Cl)c1)Nc1ccc(Cl)c(Cl)c1 | 27.2 | 5.22 | 6.17 | 4.97 | 5.21 |  |
| Cc1ccc(NC(=O)Nc2cccc(CNc3nccnc3Cl)c2)cc1 | 20.1 | 2.05 | 11.5 | 11.9 | 9.82 |  |
| Cc1cccc(NC(=O)Nc2cccc(CNc3nccnc3Cl)c2)c1 | 28.3 | 2.96 | 11.2 | 14.6 | 9.57 |  |
| Nc1ccn([C@@H]2O[C@H](CO)[C@@H](O)C2(F)F)c(=O)n1 [GEMCITABINE] | 21.5 | 2.12 |  |  |  |  |
| CN(C)c1ccc(NC(=O)Nc2cccc(CNc3nccnc3Cl)c2)cc1 | > 40 |  | > 40 | 11.5 | 20.2 |  |
| Cc1ccc(NC(=O)Nc2cccc(CNc3nccnc3Cl)c2)cc1Cl | 21.5 | 2.91 | 11.3 | 17.5 | 7.39 |  |
| CCOc1ccc(NC(=O)Nc2cccc(CNc3nccnc3Cl)c2)cc1 | 30.5 | 3.36 | 7.05 | 7.24 | 9.08 |  |
| CCc1ccccc1NC(=O)Nc1cccc(CNc2nccnc2Cl)c1 | 16.4 | 1.88 | 7.86 | 9.37 | 8.72 |  |
| O=C(Nc1cccc(CNc2nccnc2Cl)c1)Nc1cccc2ccccc12 | > 40 |  | > 40 | 32.7 | > 40 |  |
| COc1ccccc1NC(=O)Nc1cccc(CNc2nccnc2Cl)c1 | 18.2 | 1.74 | 13.7 | 12.2 | 10.4 |  |
| O=C(Nc1cccc(CNc2nccnc2Cl)c1)NC1CCCCC1 | > 40 |  | > 40 | > 40 | > 40 |  |
| O=C(Nc1cccc(CNc2nccnc2Cl)c1)Nc1cccc(C(F)(F)F)c1 | 28.7 | 5.64 | 6.21 | 7.29 | 5.08 |  |
| O=C(Nc1cccc(CNc2nccnc2Cl)c1)Nc1ccc(Cl)cc1Br | 24 | 3.61 | 6.72 | 7.48 | 6.65 |  |
| O=C(Nc1cccc(CNc2nccnc2Cl)c1)Nc1ccc(Cl)cc1Cl | 25.4 | 4.42 | 7.23 | 6.43 | 5.74 |  |
| O=C(Nc1cccc(CNc2nccnc2Cl)c1)NC1CCCC1 | > 40 |  | 18.4 | 23.4 | > 40 |  |
| CCc1cccc(CC)c1NC(=O)Nc1cccc(CNc2nccnc2Cl)c1 | 18.7 |  | 10.8 | 6.13 | 6.39 |  |
| O=C(Nc1cccc(Cl)c1)Nc1cccc(CNc2nccnc2Cl)c1 | 21.4 | 3.14 | 9.14 | 5.33 | 6.81 |  |
| O=C(Nc1cccc(CNc2nccnc2Cl)c1)Nc1ccccc1Cl | 28.1 | 4.21 | 8.56 | 7.13 | 6.68 |  |
| COc1ccc(NC(=O)Nc2cccc(CNc3nccnc3Cl)c2)cc1 | 20.9 | 2.13 | 12 | 9.24 | 9.82 |  |
| Cc1ccccc1NC(=O)Nc1cccc(CNc2nccnc2Cl)c1 | 33.6 | 2.47 | 15.3 | 14 | 13.6 |  |
| O=C(Nc1cccc(CNc2nccnc2Cl)c1)Nc1ccccc1F | 25.1 | 3.37 | 10.5 | 6.44 | 7.45 |  |
| CC(C)(C)c1ccc(NC(=O)Nc2cccc(CNc3nccnc3Cl)c2)cc1 | 15.3 | 2.54 | 7.55 | 4.82 | 6.01 |  |
| O=C(Nc1cccc(CNc2nccnc2Cl)c1)Nc1ccc(F)c(Cl)c1 | 24.7 | 4.94 | 6.75 | 5.02 | 4.99 |  |
| Cc1ccc(NC(=O)Nc2cccc(CNc3nccnc3Cl)c2)c(C)c1 | 23.8 | 2.58 | 9.29 | 10.1 | 9.23 |  |
